# Shown are actives, neighbours in structure and some others; about 2% of the full set was active somewhere.
# Xi reactivation = activators of inactive X chromosome reactivation, primary screen, imaging, XiGFP fibroblasts, GFP high-content imaging, set 2 | XiGFP mouse fibroblasts, % GFP-positive cells imaging, 3 d; cells co-treated with 5-aza-dC sensitizer; scaled so ellipticine positive control = 100% | activation, % at 7.58 µM | hit rate 0.055% among 360,000 | AID 743238, 2013;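 active = mean normalized replicate activation at least 10% and every replicate at or above 10%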;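 also: 0% = median of on-plate neutral control wells and 100% = ellipticine 6 µM median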
#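 Material: XiGFP fibroblasts, SV40-immortalized. Buffer or medium: DMEM plus 5-aza-dC sensitizer. Compound: single concentration per compound, delivered by pin transfer. Times: 3 days compound exposure. Controls: ellipticine 6 µM.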
# TROY signal inh = inhibitors of TROY-driven NF-kB signaling, primary screen, Q293 LMP1-TROYcd cells, NF-kB luciferase, uHTS; Q293 LMP1-TROYcd NF-kB luciferase reporter, 4 h; inhibition, % at 10 µM; hit rate 0.98% among 360,000; AID 1347056, 2019;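 active = compounds whose plate-normalised and pattern-corrected inhibition of the luciferase reporter signal at the single screening dose is 50% or more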
# TWEAK Fn14 block = inhibitors of TWEAK-Fn14 signaling, primary screen, luciferase reporter cells, uHTS; hit rate 2% among 360,000; inhibition, % at 10 µM; AID 1159606, 2016; TWEAK-stimulated Fn14 reporter cells, luciferase luminescence, 8 h; in the data active = inhibition above about 50%
# LGR2 antag = inhibitors of bursicon-induced LGR2 CRE-luciferase signal, primary screen, cell-based, HEK293, CRE-luciferase reporter, bursicon stimulation; Drosophila bursicon receptor LGR2 (rickets); bursicon-stimulated, 4 h; inhibition, % at 9.99 µM; hit rate 0.35% among 380,000; AID 720647, 2013;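 active = drop in luminescence signal, shown as inhibition above about 50% in the replicate tests, limit read from the data, passing the limit was not always enough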;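 also: agonist challenge used bursicon conditioned medium at about half maximal strength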
# CaV13 FRET inh = Primary screen for inhibitors of IQ motif and Ca2+-dependent inactivation inhibitor domain binding in CACNA1D, Förster resonance energy transfer in living cells, …. HEK cells, CFP/YFP FRET ICDI-IQ, plate reader, 10 min; percent FRET-ratio fall versus neutral wells. inhibition, % at 12.3 µM. hit rate 0.098% among 340,000. AID 743397;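 active = mean replicate inhibition of at least 30% and at least 1% of replicates passing that level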;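 also: 0% = median of the neutral control wells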
# * = called active by the depositor; ? = inconclusive; . = not tested or not shown; ! = not confirmed by another sample.
SMILES,Xi reactivation,TROY signal inh,TWEAK Fn14 block,LGR2 antag,CaV13 FRET inh
CCCCCCCCCCS(=O)(=O)N/N=C/c1ccc([N+](=O)[O-])cc1,.,51.0*,3.7,-8.2,-5.7
C[C@H](CO)N1C[C@H](C)[C@H](CN(C)C(=O)C2CCCCC2)Oc2ncc(-c3cccnc3)cc2C1=O,0.2,.,.,1.1,.
C[C@H](CO)N1C[C@H](C)[C@@H](CN(C)Cc2cccnc2)Oc2cc(C#CC3CCCC3)ccc2S1(=O)=O,-0.5,.,.,-5.4,.
CC(C)(C)OC(=O)NCc1ccc(CNC(=O)c2ncn(Cc3ccccc3)c2C(=O)NCc2ccc(CNC(=O)OC(C)(C)C)cc2)cc1,0.0,11.6,-23.2,.,-11.2
O=C(C[C@H]1C[C@@H]2c3cc(NC(=O)c4ccc5c(c4)OCO5)ccc3O[C@@H]2[C@@H](CO)O1)NCc1ccccn1,0.0,.,.,15.6,.
CO[C@H]1CN(C)C(=O)c2ccc(NS(=O)(=O)c3ccccc3)cc2OC[C@@H](C)N(Cc2cccnc2)C[C@H]1C,0.3,.,.,14.0,.
NC(=O)Cn1c(=O)n(CCC(=O)NCCSCc2ccccc2)c(=O)c2ccccc21,0.1,71.0*,17.5,-4.6,6.4
COc1ccc(/C=N/N2C(=O)CSC2=S)cc1,.,-25.3,-8.9,.,-6.9
CN(C)Cc1cn(CC[C@@H]2CC[C@@H](NC(=O)Nc3ccc4c(c3)OCO4)[C@H](CO)O2)nn1,0.1,.,.,-4.8,.
COc1ccc(C)cc1S(=O)(=O)N1CCN(C(=O)c2ncoc2-c2ccc(C)cc2)CC1,0.0,-1.9,84.9*,12.1,-2.6
O=C(Nc1cccc(/C=C/c2nc3ccccc3c(=O)[nH]2)c1)c1ccccc1Cl,0.0,37.9,71.6*,-42.0,-4.0
CC(C)c1ccc(-n2cccc2/C=C2/C(=N)N3C=CSC3=NC2=O)cc1,0.0,42.0,54.8*,53.2*,-5.5
COc1ccc2cc(C(N)=O)/c(=N\NC(=O)c3ccccc3)oc2c1,0.0,58.2*,89.2*,?,-16.1
Cc1cc(=O)oc2c3c(cc(OCC(=O)NC(C)C)c12)OC(C)(C)CC3,0.0,9.6,-23.3,-9.7,-3.8
Cc1ccccc1S(=O)(=O)N1CCCCN2[C@H](CO)[C@@H](c3ccc(-c4cccc(F)c4)cc3)[C@H]2C1,0.0,.,.,7.5,.
CCOC(=O)N(C)C[C@@H]1OCc2ccccc2-c2c(n(C)c3ccccc23)C(=O)N([C@H](C)CO)C[C@@H]1C,0.4,.,.,1.9,.
C[C@@H]1CN([C@H](C)CO)C(=O)c2cc(NC(=O)Nc3ccc4c(c3)OCO4)ccc2O[C@H]1CN(C)C,-1.2,.,.,-0.3,.
CO[C@@H]1CN(C)C(=O)c2cc(NC(=O)C3CCCCC3)ccc2OC[C@@H](C)N(Cc2nccs2)C[C@@H]1C,0.6,.,.,-4.7,.
Nc1ccc(/C=C/C(=O)c2ccco2)cc1,-0.1,-31.1,-7.4,-91.7,-40.0
COCC(C)n1c(-c2ccc3c(c2)NC(=O)CO3)csc1=Nc1ccc(OC(F)F)cc1 (configuration not stated),0.0,52.1*!,63.2*!,5.8,-6.8
Cc1c(/C=N/NC(=O)CNc2ccccc2)c2ccccn2c1C(=O)c1ccc(Cl)cc1,0.0,18.3,30.6,1.4,-4.3
CC(C)c1ccc(-c2nc3ccccc3s2)cc1,0.0,95.6*,106.8*,100.1*,-4.0
C[C@H](CO)N1C[C@H](C)[C@H](CN(C)C(=O)CCC(F)(F)F)OCCCC[C@H](C)Oc2ccc(NC(=O)NC3CCCCC3)cc2C1=O,0.3,.,.,17.6,.
COc1c(Cl)cc(-c2noc(C)c2C(=O)NCc2ccc3c(c2)OCO3)cc1Cl,-0.2,5.2,10.1,16.1,70.7*
COc1cc(NC(=O)CSc2ncnc3c2cnn3Cc2ccccc2)cc(OC)c1,.,30.6,62.0*,.,-3.1
SMILES,Xi reactivation,TROY signal inh,TWEAK Fn14 block,LGR2 antag,CaV13 FRET inh
Fc1ccc(-c2nc3c4ccccc4ccn3c2Cc2ccccc2C(F)(F)F)cc1,.,58.8*,-2.1,.,.
O=C1C(=C(c2ccccc2)N2CCOCC2)Cc2ccccc21,1.2,33.6,97.1*,107.2*,-5.7
O=C(Nc1nc(-c2cccs2)cs1)c1cccc(S(=O)(=O)N2CCCCCC2)c1,.,20.4,10.3,.,-3.5
O=C(CCl)N=c1sccn1Cc1ccccc1Cl,-0.3,3.7,-0.8,-9.6,-4.8
CCCN(CC)c1ncnc2[nH]ncc12,0.2,39.6,66.7*,17.4,-5.0
O=C(C[C@H]1C[C@H]2c3cc(NC(=O)c4cccnc4)ccc3O[C@H]2[C@@H](CO)O1)NC1CCCCC1,0.1,.,.,-5.1,.
CCOc1cc(/C=N/NC(=O)c2ccc(CN3CCOCC3)cc2)ccc1OCc1ccccc1,0.0,51.3*,69.9*,42.2,-6.4
CCOC(=O)c1nc(C)nc(Sc2n[nH]c(-c3cc(C(F)(F)F)cc(C(F)(F)F)c3)n2)c1C,0.0,59.0*,-41.0,.,-19.6
Cc1sc(NC(=O)c2ccccc2)c(C(c2ccccn2)N2CCN(CCO)CC2)c1C (configuration not stated),0.2,77.7*,65.4*,14.5,-1.8
O=C(C[n+]1cn(C(F)F)c2ccccc21)c1ccc(Br)cc1,0.0,-30.9,86.3*,-11.3,0.7
C[C@@H]1CN([C@@H](C)CO)C(=O)c2cc(NC(=O)c3ccncc3)ccc2O[C@@H](C)CCCCO[C@@H]1CN(C)S(=O)(=O)c1cn(C)cn1,-0.1,.,.,11.1,.
CCc1nc(SCC(=O)c2ccc3c(c2)OCCO3)c2ccccc2n1,.,-4.4,-94.9,.,-5.0
CCn1c(SCC(=O)Nc2nc3ccc(OC)cc3s2)nc2c1c(=O)n(C)c(=O)n2C,.,37.0,58.2*,54.5*,-5.7
O=C(Nc1ccc(NC(=O)c2ccco2)nc1)c1ccco1,0.0,12.5,73.6*,60.4*,-6.2
CN(C)c1ccc(C(O)Cc2nc3ccccc3n2C)cc1 (configuration not stated),0.3,79.3*,73.8*,49.5,-7.4
COc1cccc2sc3cc(C#CC4(O)CCCCC4)ccc3c(=O)c12,0.1,-69.6,12.6,98.1*,-34.3
OCCN(CCO)CC(O)COc1ccc(C23CC4CC(CC(C4)C2)C3)cc1 (configuration not stated),0.0,46.8,77.3*,-7.0,-4.7
Cc1noc2ncnc(N3CCCC3)c12,0.5,12.2,21.0,-5.7,8.2
S=C(N/N=C1\CCc2ccccc21)NC1CCCCC1,0.3,70.9*,74.2*,9.7,-4.7
CC(=O)N1CCc2cc(Br)cc(S(=O)(=O)NCCCN(C)Cc3ccccc3)c21,0.1,-3.9,98.1*,2.5,-4.1
O=C(Nc1ccc(N2CCN(C(=O)c3ccccc3)CC2)cc1)c1ccc(Br)o1,.,-1.7,-10.3,.,.
CC1=CC2C(C(O)CC3(C)C2CC(C)C32OCOC23COCO3)C2(C)C/C(=C\O)C(=O)C=C12 (configuration not stated),0.5,83.4*,108.6*,79.9*,-7.3

# Screens deposited in PubChem BioAssay by several laboratories.
